For experiment [1], the system named is Glioblastoma (U87-MG) cells. The experiment can be described thus: Tau degradation in U87MG cells, immunoblot. Format: cell-based, human. The settings on record: 50 μM, 24 h, cycloheximide 20 μg/mL.
Experiment [2] addresses human constitutive 20S proteasome (CT-L, β5) (Homo sapiens, UniProt P25787+P60900). The experiment can be described thus: Proteasome activity assay, 20S chymotrypsin-like. The format is biochemical. The settings on record: for enhancement of 20S proteolytic (CT-L) activity, in words: CT-L peptide substrate.
Experiment [3] addresses human constitutive 20S proteasome (T-L, β2) (Homo sapiens, UniProt P25787+P60900). Kind of experiment: Proteasome activity assay, 20S tryptic-like. The format is biochemical. To be noted: read-out: EC50, tryptic-like (T-L) activity; Boc-LRR-AMC.
The target of experiment [4] is human constitutive 20S proteasome (Casp-L, β1) (Homo sapiens, UniProt P25787+P60900). Kind of experiment: Proteasome activity assay, 20S caspase-like. The format is biochemical. To be noted: read-out: EC50, caspase-like (Casp-L) activity; Z-LLE-AMC.
The next experiment deals with 26S proteasome (Homo sapiens, UniProt P25787+P60900). Kind of experiment: Proteasome activity assay, 26S-mediated proteolysis of CT-L peptide probe. Format: biochemical. The method in brief:
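Pre-incubate 1nM human 26S proteasome with test compound for 10 min at RT in 50mM Tris-HCl pH 7.5 containing 5mM MgCl2 and 2.5mM ATP. Add Suc-LLVY-AMC (10μM) and read the fluorescence increase per minute for 1 h at 37 °C (380-460nm). Express activity as fold of vehicle control.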

For experiment [5], the target named is purified human 20S proteasome with α-synuclein and GAPDH (Homo sapiens, UniProt P25787+P60900). Kind of experiment: In vitro degradation of α-synuclein. The format is biochemical. The method in brief: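 Pre-incubate 15nM purified human 20S with test compound (3, 10, 30 μM) or vehicle for 20 min at RT in 20mM HEPES pH 7.4, 2mM EDTA, 1mM EGTA. Add recombinant α-synuclein and GAPDH (0.5μM each, final) and incubate 1 h at 37 °C. Immunoblot α-syn and GAPDH. Controls: reactions without 20S, and 20S pre-treated with bortezomib (3μM).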

For experiment [6], the target named is purified 20S proteasome with tau441 and GAPDH (Homo sapiens, UniProt P25787+P60900). Kind of experiment: In vitro degradation of tau441. Format: biochemical. To be noted: compounds 30 μM; SDS 0.02%. The method in brief:
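Pre-incubate 15nM purified human 20S proteasome with test compound or vehicle for 20 min at RT in 20mM HEPES pH 7.4, 2mM EDTA, 1mM EGTA. Add recombinant tau441 plus GAPDH (0.1μM each, final) and incubate 1 h at 37 °C. Resolve on a 4-20% tris-glycine gel and immunoblot. Quantify tau by densitometry against untreated tau control.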

In experiment [7] the test system is HEK 293 cells stably expressing ODC-GFPSpark. Kind of experiment: ODC-GFPSpark degradation in HEK 293T cells, immunoblot. The format is cell-based, human. To be noted: 50 μM, 24 h, cycloheximide 20 μg/mL.
The next experiment concerns 20S proteasome. The settings on record: read-out: EC50, enhancing 20S mediated protein degradation; cited from earlier work.

Molecules are shown by their SMILES.

Take `CC(C)CCCN1c2ccccc2Sc2ccccc21` [compound 1]: the “tau concentrations compared to the vehicle control” value in [1] is listed as “modest clearance of tau”.

Broadly, the EC50 is the concentration needed to bring the measured effect to its halfway point. Regarding `O=S(=O)(O)CCCCN1c2ccccc2Sc2ccccc21` [compound 2], in experiment [2], the “enhancement of 20S proteolytic (CT-L) activity, in words” value (“enhancement of 20S proteolytic” below) is reported as “enhanced 20S proteolytic activity”. Moreover, in experiment [2] (at 10 μM), the “fold enhancement of 20S activity” value is about 4 fold. Besides, the “concentration above which 20S activity drops” value in experiment [2] (concentration response up to 70 μM, CT-L substrate) was over 35 µM. Besides, the EC50 worked out at 10 µM in [3] and 4.8 µM in [4]. At 26S proteasome, the “effect on 26S-mediated proteolysis of the CT-L peptide probe” value is “did not affect”. The “rate of 20S-mediated degradation of α-syn compared to 20S/vehicle control” value in experiment [5] (3, 10 and 30 μM, concentration-dependent) is listed as “significantly enhanced”. Further, the “α-Syn levels in the absence of 20S or with 20S pretreated with bortezomib” value in experiment [5] (BTZ 3 μM) was “unaffected”. In addition, the “20S-mediated degradation of the structured protein GAPDH” value in experiment [5] (any of the concentrations tested (3, 10, 30 μM)) is “does not enhance”. Also, the “rate of 20S-mediated degradation of tau compared to 20S/vehicle control” value (from here on “rate … of tau compared to 20S/vehicle control”) in experiment [6] is “significantly enhance”. Moreover, the “GFP-ODC levels compared to controls” value in experiment [7] was “reduced GFP-ODC levels”. For the same compound, the “tau concentrations compared to the vehicle control” value in [1] is “significantly reducing tau concentrations”.

Regarding `CCCCCCCCCCCCOS(=O)(=O)[O-].[Na+]` [SDS, sodium dodecyl sulfate], the “rate … of tau compared to 20S/vehicle control” value in [6] is “prevents”.

As to `CN(C)CCCN1c2ccccc2Sc2ccc(Cl)cc21` [chlorpromazine, reference compound], in experiment [2], the “enhancement of 20S proteolytic” value is “enhanced 20S proteolytic activity”. In experiment [6], the “rate … of tau compared to 20S/vehicle control” value was “significantly enhance”. The “GFP-ODC levels compared to controls” value in [7] is given as “reduced GFP-ODC levels”. Further, the “tau concentrations compared to the vehicle control” value in [1] was “significantly reducing tau concentrations”.

For `CCCCC/C=C\C/C=C\C/C=C\C/C=C\CCCC(=O)Nc1ccc(O)cc1` [AM-404], the EC50 in the experiment on 20S proteasome was about 32 µM.

Turning to `O=S(=O)(O)CCCN1c2ccccc2Sc2ccc(Cl)cc21` [compound 3], in experiment [2], the “enhancement of 20S proteolytic” value was “no significant enhancement”.

The record behind these values is publication PMC5720355 (ACS chemical biology, 2017).
